Test results as given in ChEMBL document CHEMBL3227958, “A preliminary structure-activity study of the mixed-function oxidase inhibitor 7,8-benzoflavone” (J Med Chem, 1979).

Assays:
[1] = Inhibition of benzo(alpha)pyrene monooxygenase in 3-methylcholanthrene-treated Sprague-Dawley rat liver microsomes using [3H]benzo(alpha)pyrene as substrate after 15 mins by liquid scintillation spectrometry; conditions: read-out: I50
Outline: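 Liver microsomes from male Sprague-Dawley rats (60-80 g) given 3-methylcholanthrene 20 mg/kg ip in corn oil on 2 days, then starved 24 h. Run with 0.200 mg/mL protein, NADPH-generating system and 60 μM [3H]benzo[a]pyrene for 15 min at 37 °C. Hydroxylated products were taken into alkali and counted. I50 came from log concentration vs % activity, with at least four concentrations and triplicates.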

[2] = Inhibition of benzo(alpha)pyrene monooxygenase in phenobarbital-treated Sprague-Dawley rat liver microsomes using [3H]benzo(alpha)pyrene as substrate after 15 mins by liquid scintillation spectrometry; conditions: read-out: I50
Outline: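 Microsomes came from male Sprague-Dawley rats (60-80 g) given phenobarbital 80 mg/kg ip in saline on 3 days, then starved 24 h. The assay used 0.400 mg/mL protein, NADP/glucose 6-phosphate/G6PDH and 60 μM [3H]benzo[a]pyrene for 15 min at 37 °C. Hexane/alkali extraction was followed by scintillation counting, minus an ethanolic-NaOH-treated microsome blank. I50 used ≥4 inhibitor concentrations, log-dose plot, three replicates.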

[3] = tested on: benzo(alpha)pyrene monooxygenase; assay: Inhibition of benzo(alpha)pyrene monooxygenase in phenobarbital-treated Sprague-Dawley rat liver microsomes using [3H]benzo(alpha)pyrene as substrate at 104 uM after 15 mins by liquid scintillation spectrometry; conditions: liver microsomes from phenobarbital-treated rats, probe [3H]benzo(alpha)pyrene
Outline: (§1)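 Single-concentration change in benzo[a]pyrene oxidation versus solvent controls, using phenobarbital-induced male Sprague-Dawley rat liver microsomes at 0.400 mg/mL protein. Conditions: 60 μM [3H]benzo[a]pyrene, NADPH-generating system, 15 min at 37 °C. Termination used ethanolic NaOH, then hexane extraction and scintillation counting of the lower phase, corrected with an ethanolic-NaOH-treated microsome blank. Three replicates.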

[4] = tested on: benzo(alpha)pyrene monooxygenase; assay: Inhibition of benzo(alpha)pyrene monooxygenase in phenobarbital-treated Sprague-Dawley rat liver microsomes using [3H]benzo(alpha)pyrene as substrate at 100 uM after 15 mins by liquid scintillation spectrometry; conditions: liver microsomes from phenobarbital-treated rats, probe [3H]benzo(alpha)pyrene; outline: as §1
[5] = tested on: benzo(alpha)pyrene monooxygenase; assay: Inhibition of benzo(alpha)pyrene monooxygenase in 3-methylcholanthrene-treated Sprague-Dawley rat liver microsomes using [3H]benzo(alpha)pyrene as substrate at 100 uM after 15 mins by liquid scintillation spectrometry; conditions: liver microsomes from 3-methylcholanthrene-treated rats, probe [3H]benzo(alpha)pyrene
Outline: (§2)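 Percent inhibition or stimulation was measured at the single stated inhibitor concentration, relative to solvent-only controls. Hepatic microsomes were from 3-methylcholanthrene-pretreated male Sprague-Dawley rats, used at 0.200 mg/mL protein with an NADPH-generating system. Substrate was 60 μM [3H]benzo[a]pyrene, incubated 15 min at 37 °C. The reaction was stopped with NaOH in 80% ethanol, hexane-extracted, and the aqueous phase counted. Triplicate samples.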

[6] = Stimulation of benzo(alpha)pyrene monooxygenase in phenobarbital-treated Sprague-Dawley rat liver microsomes using [3H]benzo(alpha)pyrene as substrate at 98 uM after 15 mins by liquid scintillation spectrometry; type: ADME; conditions: 0.25 h; outline: as §1
[7] = Stimulation of benzo(alpha)pyrene monooxygenase in phenobarbital-treated Sprague-Dawley rat liver microsomes using [3H]benzo(alpha)pyrene as substrate at 100 uM after 15 mins by liquid scintillation spectrometry; type: ADME; conditions: 0.25 h; outline: as §1
[8] = Stimulation of benzo(alpha)pyrene monooxygenase in phenobarbital-treated Sprague-Dawley rat liver microsomes using [3H]benzo(alpha)pyrene as substrate at 200 uM after 15 mins by liquid scintillation spectrometry; type: ADME; conditions: 0.25 h; outline: as §1
[9] = Stimulation of benzo(alpha)pyrene monooxygenase in 3-methylcholanthrene-treated Sprague-Dawley rat liver microsomes using [3H]benzo(alpha)pyrene as substrate at 200 uM after 15 mins by liquid scintillation spectrometry; type: ADME; conditions: 0.25 h; outline: as §2
[10] = tested on: benzo(alpha)pyrene monooxygenase; assay: Inhibition of benzo(alpha)pyrene monooxygenase in phenobarbital-treated Sprague-Dawley rat liver microsomes using [3H]benzo(alpha)pyrene as substrate at 99 uM after 15 mins by liquid scintillation spectrometry; conditions: liver microsomes from phenobarbital-treated rats, probe [3H]benzo(alpha)pyrene; outline: as §1
[11] = Stimulation of benzo(alpha)pyrene monooxygenase in phenobarbital-treated Sprague-Dawley rat liver microsomes using [3H]benzo(alpha)pyrene as substrate at 99 uM after 15 mins by liquid scintillation spectrometry; type: ADME; conditions: 0.25 h; outline: as §1
[12] = tested on: benzo(alpha)pyrene monooxygenase; assay: Inhibition of benzo(alpha)pyrene monooxygenase in 3-methylcholanthrene-treated Sprague-Dawley rat liver microsomes using [3H]benzo(alpha)pyrene as substrate at 99 uM after 15 mins by liquid scintillation spectrometry; conditions: liver microsomes from 3-methylcholanthrene-treated rats, probe [3H]benzo(alpha)pyrene; outline: as §2

Compound | IC50 [1] [µM] | IC50 [2] [µM] | other results
Nc1cc2c(=O)cc(-c3ccccc3)oc2c2ccccc12 | 31 | 82 | –
c1ccc(-c2cc3ccc4ccccc4c3o2)cc1 | > 104 | > 104 | inhibition at 0.25 h, 104 µM [3]: 34%
COc1ccccc1-c1cc(=O)c2ccc3ccccc3c2o1 | 13 | > 100 | inhibition at 0.25 h, 100 µM [4]: 34%
COc1ccc(-c2cc(=O)c3ccc4ccccc4c3o2)cc1 | > 100 | > 100 | inhibition at 0.25 h, 100 µM [5]: 46%; inhibition at 0.25 h, 100 µM [4]: 0%
COc1cccc(-c2cc(=O)c3ccc4ccccc4c3o2)c1 | 11 | > 98 | Activity [6]: 9%
O=c1cc(-c2cccc([N+](=O)[O-])c2)oc2c1ccc1ccccc12 | > 100 | > 100 | inhibition at 0.25 h, 100 µM [5]: 36%; Activity [7]: 42%
O=c1cc(-c2ccccc2)oc2c1ccc1ccccc12 [ALPHA-NAPHTHOFLAVONE] | 10 | > 100 | Activity [7]: 21%
O=c1cc(-c2ccccc2)oc2c1cc([N+](=O)[O-])c1ccccc12 | > 200 | > 200 | Activity [8]: 43%; Activity [9]: 34%
O=c1cc(-c2ccc(Cl)cc2)oc2c1ccc1ccccc12 | 13 | > 99 | inhibition at 0.25 h, 99 µM [10]: 0%
O=c1cc(-c2ccc3ccccc3c2)oc2c1ccc1ccccc12 | 11 | > 100 | inhibition at 0.25 h, 100 µM [4]: 0%
O=c1cc(-c2ccc([N+](=O)[O-])cc2)oc2c1ccc1ccccc12 | > 99 | > 99 | Activity [11]: 33%; inhibition at 0.25 h, 99 µM [12]: 0%
O=c1c(-c2ccccc2)coc2c1ccc1ccccc12 | > 100 | > 100 | inhibition at 0.25 h, 100 µM [5]: 18%; Activity [7]: 6%
O=c1cc(-c2ccccc2)oc2c1cc(Br)c1ccccc12 | > 97 | > 97 | –
